# From PubChem BioAssay
# Arr AP2 block = inhibitors of beta-arrestin/AP2 binding, primary screen, biochemical, GPCR trafficking, flow cytometry; inhibition, % at 10 µM; AID 504490, 2011; FITC-arrestin peptide / GST-AP2 beads; AP2 beta2 appendage carries R879A mutation; 340,000 tested, 0.31% active;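 active = inhibition above a set limit, near 3 SD of compounds lacking own fluorescence, cut at about 54% in these data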;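 also: plate controls were DMSO wells for no effect and 5 µM unlabelled arrestin peptide for full effect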
#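 system = GST-tagged AP2 beta2-adaptin appendage (R879A) on 4 µm glutathione beads | reagent = FITC-labelled arrestin peptide probe, 50 nM final | schedule = compound with beads 12 min RT, then probe 1 h RT | signal = HyperCyt-sampled flow cytometry, FL1 channel, ex 488/em 535 nm | read-out = percent response from loss of bead-bound FITC fluorescence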
# LANA-H2B inh = blockers of LANA interaction with H2A/H2B – biochemical, FP readout, HTS, primary screen | Protein LANA1 (Human herpesvirus 8 type P (isolate GK18)), Q9QR71 | cell-free LANA-H2A/H2B peptide, fluorescence polarization | inhibition, % (no concentration beside the values) | 320,000 tested, 0.6% active | AID 2629, 2010; in the data active = inhibition mostly above about 10%, no sharp cut-off; inactive = mostly below about 6.7%
# T cell HTS = modulators of CD8 T cell-vesicle binding, primary screen, mouse 2C CD8+ T cells, flow cytometry; response (vesicle binding), % at 7 µM; 2C CD8+ T cell-vesicle binding; active compounds read low; 330,000 tested, 0.068% active;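 active = response, share of CD8 T cells binding vesicles, and their 90th percentile fluorescence all below set limits, cut at about 80% in these data, passing the limit was not always enough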;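 also: values below 100% mean blocked vesicle binding to the CD8+ T cells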
#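 Read-out – percent CD8+ FL2 mean versus row control · System – murine 2C transgenic CD8+ T lymphocytes · Times – 1.5 h cell–vesicle binding at 37 °C, then 20 min icy labelling · Control set – naked vesicles low, QL9 vesicles with vehicle high · Detection – cytometric PE anti-B7-1 and Alexa647 anti-CD8 signals after 1% paraformaldehyde fixation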
# GASC-1 inh = inhibitors of GASC-1 histone demethylase, primary screen, biochemical, fluorescence, DELFIA europium; 330,000 tested, 0.069% active; inhibition, % at 2.35 µM; AID 2099, 2009; GST-JMJD2C(1-420) H3K9me3 demethylation;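 active = more than half of a compound's replicate wells show inhibition beyond 50%, single wells judged on their own value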;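 also: signal counts dimethyl H3K9 product captured on neutravidin plate; 0% = median of DMSO wells and 100% = 0.3 times that DMSO median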
# Target sequence (Q9H3R0 1-420 limits assumed): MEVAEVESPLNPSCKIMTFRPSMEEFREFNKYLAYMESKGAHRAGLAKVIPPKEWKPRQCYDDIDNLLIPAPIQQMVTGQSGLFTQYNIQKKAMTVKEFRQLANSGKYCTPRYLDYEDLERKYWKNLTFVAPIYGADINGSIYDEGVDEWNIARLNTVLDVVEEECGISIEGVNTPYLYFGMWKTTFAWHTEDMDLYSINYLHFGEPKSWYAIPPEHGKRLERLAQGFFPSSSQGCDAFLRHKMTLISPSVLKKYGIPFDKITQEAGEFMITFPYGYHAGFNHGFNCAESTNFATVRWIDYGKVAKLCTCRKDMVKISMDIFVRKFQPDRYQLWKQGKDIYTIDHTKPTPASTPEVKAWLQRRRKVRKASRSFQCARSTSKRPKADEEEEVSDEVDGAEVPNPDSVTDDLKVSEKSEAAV
# HDAC3 inh = HDAC3 deacetylase inhibitors, primary screen, biochemical, fluorescence, cell-free homogeneous; Histone deacetylase 3 (Homo sapiens), O15379; recombinant HDAC3, fluorogenic peptide/trypsin coupled; inhibition, % at 8.3 µM; 320,000 tested, 0.15% active; AID 2718, 2010; in the data active = inhibition above about 26%, passing the limit was not always enough
# Pemphigus Ab inh = inhibitors of pemphigus antibody binding to DSG3, primary screen, biochemical, bead-based, flow cytometry, scFv-GFP; Desmoglein-3 (Homo sapiens), P32926; DSG3-coupled beads, scFv-anti-DSG3-GFP binding; active compounds read low; binding (percent of control), % at 10 µM; 310,000 tested, 0.48% active; AID 588358, 2011;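 active = binding more than 3 SD below its plate's average and above zero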;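 also: hits lower antibody fragment binding to DSG3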
# Active calls of the source: *; i = inactive; ? = inconclusive; · = not tested or not shown; + = active, no number; ! = not confirmed by another sample. A selection: hits, their analogues and other compounds. The true share with any hit is near 1.6%.
SMILES,Arr AP2 block,LANA-H2B inh,T cell HTS,GASC-1 inh,HDAC3 inh,Pemphigus Ab inh
Cc1cccc(C)c1OCc1cc(C(=O)N(C)Cc2nc3ccccc3[nH]2)no1,17,-4,268,5,6,115
Cc1ccc(NC(=O)C(c2ccccc2)N2CCN(CC(=O)N3CCOCC3)CC2)cc1Cl (stereo not drawn),-1,2,676,-41,2,·
O=C1Nc2ccc(Br)cc2/C1=N\N=C\C1=C(N2CCOCC2)C(=C/c2ccccc2)/CC1,-4,·,·,·,·,86*
CCSc1ccc([C@@H]2[C@@H]3C(=O)N(C)C(=O)[C@@H]3[C@]3(C(=O)OC)CCCCN23)cc1OC,3,4,0.0*,·,5,105
COC(=O)c1ccc(C2C(Oc3ccccc3)C(=O)N2CCc2ccc(OC)c(OC)c2)cc1 (stereo not drawn),14,1,732,-4,-10,83*
Cc1ccc(CNC(=O)C2CCC(=O)N2Cc2ccc(F)cc2)cc1 (stereo not drawn),6,-3,178,14,-5,129
C=CCNc1nc(Nc2ccccc2F)nc(OCC)n1,17,16*,143,-3,-7,100
Cc1cc(NC(=O)C2CCN(S(=O)(=O)Cc3ccccc3)CC2)ccc1-n1cnnn1,1,43*,335,28,-2,95
COc1ccc(Br)cc1CN(C)CC(=O)NCc1ccc(F)cc1,-17,0,25,53*,5,149
Cc1cccc(C)c1OCc1cc(C(=O)N(Cc2nccn2C)C(C)C)no1,-1,2,408,-3,-2,107
CCCNC(=O)CS(=O)(=O)c1ccccc1,-5,-3,432,7,0,107
Cc1nnc(SCC2=C(C(=O)O)N3C(=O)[C@@H](NC(=O)Cn4cnnn4)[C@H]3SC2)s1,2,77*!,514,?,9,111
CCOc1cc(/C=C2\N=C(C)OC2=O)cc(Br)c1OCC(=O)OC,8,0,514,-2,18,85
CC1CCC2(CC1)NC(=S)N(c1ccccc1)N2 (stereo not drawn),3,17*,305,-1,-4,111
CCOn1c(=O)c(-c2cccs2)[n+]([O-])c2ccccc21,-4,-3,400,4,4,131
COc1cc2c(cc1NC(=O)CCC(=O)O)oc1ccccc12,24,-1,229,13,-3,103
Cc1ccc(C(=O)NCC(=O)N2CCN(c3ncccn3)CC2)s1,-11,18*,i,0,-5,98
COc1ccccc1C(=O)NC(=O)COC(=O)c1ccc([N+](=O)[O-])cc1Cl,26,0,161,5,-8,101
Cc1ccccc1CC(=O)N1CCCC1,40,0,240,28,2,116
Cc1cc(C)n(-c2ccc(NC(=O)C3CCCCN3C(=O)c3ccoc3)cc2)n1 (stereo not drawn),14,55*,477,13,-2,·
CCOC(=O)c1cnc2ccccc2c1Nc1ccc2c(c1)OCCO2,21,16*,197,3,-10,101
O=C(Nc1ccc(Nc2ccccc2)cc1)c1ccccc1,8,1,411,25,2,105
Cc1c(Cc2ccccc2)sc(/N=C/c2ccc3ccccc3c2)c1C(N)=O,6,+,529,3,-2,121
O=C(CSc1nnnn1-c1ccccc1F)Nc1nc2ccccc2s1,33,2,176,-6,-1,121
Cn1c(=O)c2c(ncn2CC(=O)OCC(=O)Nc2cccc(C#N)c2)n(C)c1=O,·,·,·,·,·,104
SMILES,Arr AP2 block,LANA-H2B inh,T cell HTS,GASC-1 inh,HDAC3 inh,Pemphigus Ab inh
COc1ccc(C2=NS(=O)(=O)N(C)C(C(=O)NC3CCCCC3)=C2)cc1,4,0,374,18,-3,-19*
O=S(=O)(/N=C(/Nc1cccc2ccccc12)c1ccccc1)c1ccc(F)cc1,11,0,428,7,?,95
CC(NC(=O)CNC(=O)c1sc2ccccc2c1Cl)c1cccnc1 (stereo not drawn),-1,22*,343,11,1,98
Nc1nonc1OCCN1CCN(c2ccc([N+](=O)[O-])c3cccnc23)CC1,-3,1,531,5,5,101
COC(=O)[C@]1(C)N[C@H](CN(C)S(=O)(=O)c2ccc(OC(F)(F)F)cc2)[C@@H]2C(=O)N(C)C(=O)[C@@H]21,6,·,0.0*,·,·,99
CCOC(=O)C(Cc1ccc(O)c([N+](=O)[O-])c1)N1C(=O)c2ccccc2C1=O (stereo not drawn),1,·,·,·,·,105
C[C@H]1CN([C@@H](C)CO)C(=O)CCCn2nncc2CO[C@H]1CN(C)S(=O)(=O)c1ccc(C#N)cc1,·,·,·,·,·,106
CSc1nc(=S)c2[nH]c(=S)[nH]c2[nH]1,-4,0,207,-1,36*,83
COc1ccc(-c2cc(C(=O)N3CCN(c4ccccc4OC)CC3)no2)cc1,-9,20*,315,-1,1,111
Cc1c(N=C2N=C(NC(=O)NC(C)(C)C)c3ccccc32)c(=O)n(-c2ccccc2)n1C,12,6,32*,-39,2,100
CC(C)(C)c1ccc(C(=O)NCCC(=O)NC2=NCCS2)cc1,7,11,264,·,7,?
c1coc(CN2CNc3nc4ccccc4n3C2)c1,17,-2,654,-5,3,112
Cc1ccc(S(=O)(=O)NNC(=O)CCCCC(=O)NNS(=O)(=O)c2ccc(C)cc2)cc1,18,7.7*,131,3,-2,102
CCOc1ccccc1Nc1nnc(SCC(=O)NC(=O)c2cccn2C)s1,-2,16*,155,8,1,89
c1ccc(-c2nccc(-c3ccco3)n2)nc1,47,1,288,-9,0,115
Cc1ccc(Sc2ncccc2COC(=O)Nc2c(C)cccc2C)cc1,6,0,516,-2,12,3.0*
Cn1cccc1CN1CCC[C@]2(N[C@H](c3ccc(C(F)(F)F)cc3)[C@@H]3C(=O)N(Cc4ccccc4)C(=O)[C@@H]32)C1=O,·,·,·,·,·,98
Cc1ccc(-c2nc(CS(=O)CC(=O)NCCC(C)C)c(C)o2)cc1 (stereo not drawn),7,3,390,-1,13,72*
Cc1ccsc1/C=C/C1=Cc2c(sc(NC(=O)CSc3n[nH]c(N)n3)c2C#N)C(C)(C)C1,26,15,156,-5,0,70*
